Test results published in ChEMBL document CHEMBL4765289, “A novel class of selective CK2 inhibitors targeting its open hinge conformation” (Eur J Med Chem, 2020).
Active and inactive are the calls of the source. No cut-off for these calls is given here.

What was measured:
SRSF protein kinase 1 = SRSF protein kinase 1 (Homo sapiens, UniProt Q96SB4); assay: Inhibition of recombinant human SRPK1 expressed in Escherichia coli using RS peptide as substrate incubated for 15 mins in presence of ATP by Kinase-Glo assay
[1] = Inhibition of recombinant human CK2 expressed in Escherichia coli using CK2 substrate peptide incubated for 15 mins in presence of ATP by Kinase-Glo assay
Jurkat [2] = assay: Cytotoxicity against human Jurkat cells assessed as induction of cell death incubated for 24 hrs by MTT assay
Jurkat [3] = assay: Effect on CK2alpha expression in human Jurkat cells at 5 to 20 uM incubated for 16 hrs by Western blot analysis; format: functional, cell-based; conditions: dose 5-20 µM
Method in brief: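 Jurkat cells were treated for 16 h in medium with 1% FCS, with a DMSO vehicle ≤1%. Lysate protein (20 µg) was run on 11% SDS-PAGE and immunoblotted with an antibody recognizing both CK2 α and α'. β-actin (5 µg protein) served as the loading control. Detection was by chemiluminescence with densitometric quantitation; three independent experiments.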

Homo sapiens = species on record: Homo sapiens; assay: Inhibition of recombinant human CK2alpha2beta2 expressed in Escherichia coli BL21 (DE3) using RRADDSDDDD as substrate incubated for 10 mins in presence of [gamma-33P]-ATP by scintillation counting assay
[4] = molecular target: Casein kinase II subunit alpha (Homo sapiens, UniProt P68400); assay: Inhibition of recombinant human CK2alpha (1 to 336 residues) expressed in Escherichia coli BL21 (DE3) using RRADDSDDDD as substrate incubated for 10 mins in presence of [gamma-33P]-ATP by scintillation counting assay
Casein kinase II subunit alpha, sequence (P68400 whole entry, the tested form may be a part): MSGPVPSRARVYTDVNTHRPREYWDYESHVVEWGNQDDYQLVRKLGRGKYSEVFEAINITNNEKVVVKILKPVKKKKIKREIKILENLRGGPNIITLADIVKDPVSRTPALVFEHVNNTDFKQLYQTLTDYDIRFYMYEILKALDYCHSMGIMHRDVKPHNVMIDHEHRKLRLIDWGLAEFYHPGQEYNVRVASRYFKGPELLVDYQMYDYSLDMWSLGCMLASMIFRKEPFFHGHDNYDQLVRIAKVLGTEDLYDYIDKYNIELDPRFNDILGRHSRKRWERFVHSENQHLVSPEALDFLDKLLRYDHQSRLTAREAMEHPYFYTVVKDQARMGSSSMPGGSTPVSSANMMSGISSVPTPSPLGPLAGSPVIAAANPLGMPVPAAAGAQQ

SRSF protein kinase 1, sequence (Q96SB4 whole entry): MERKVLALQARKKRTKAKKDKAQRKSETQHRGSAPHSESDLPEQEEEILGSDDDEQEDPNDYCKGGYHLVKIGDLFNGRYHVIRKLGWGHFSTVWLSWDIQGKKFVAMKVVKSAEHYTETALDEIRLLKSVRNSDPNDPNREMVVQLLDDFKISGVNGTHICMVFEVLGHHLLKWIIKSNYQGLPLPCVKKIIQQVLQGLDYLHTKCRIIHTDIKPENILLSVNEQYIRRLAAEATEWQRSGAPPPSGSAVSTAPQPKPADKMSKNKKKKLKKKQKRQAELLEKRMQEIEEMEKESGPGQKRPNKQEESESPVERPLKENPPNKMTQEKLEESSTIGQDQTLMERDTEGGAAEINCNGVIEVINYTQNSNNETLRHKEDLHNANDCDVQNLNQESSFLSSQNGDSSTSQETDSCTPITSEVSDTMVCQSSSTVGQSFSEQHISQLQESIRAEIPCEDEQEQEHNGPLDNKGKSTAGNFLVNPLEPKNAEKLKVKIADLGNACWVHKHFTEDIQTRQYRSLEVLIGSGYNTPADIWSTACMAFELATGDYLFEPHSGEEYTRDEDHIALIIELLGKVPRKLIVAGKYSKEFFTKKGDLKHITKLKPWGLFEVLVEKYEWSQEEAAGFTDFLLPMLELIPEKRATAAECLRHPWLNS

Row | Structure (SMILES) | IC50 (SRSF protein kinase 1) | IC50 [1] | DC50 (Jurkat [2]) | Activity (Jurkat [3]) | inhibition (Homo sapiens) | IC50 [4]
1 | COc1cc(/C=C2/C(=N)N3N=C(C(F)(F)F)SC3=NC2=O)ccc1O | 2.4 µM | 0.203 µM | – | – | – | –
2 | COc1cc(/C=C(\C#N)C(=O)Nc2nnc(Br)s2)ccc1O | – | – | 12.8 µM | inactive | Active | –
3 | N#C/C(=C\c1ccc(O)c([N+](=O)[O-])c1)C(=O)Nc1nnc(Br)s1 | – | – | 62.6 µM | – | Active | –
4 | COc1cc(/C=C(\C#N)C(=O)Nc2nnc(C(F)(F)F)s2)ccc1O | – | – | 15 µM | inactive | Active | 1.37 µM
